According to ChEMBL document CHEMBL1132600:

Test system: not listed separately
Assay: Ratio of Vmax value and Km value of the compound.
Outline: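 Sprague–Dawley rat brain microsomes (105000g pellet) at 0.3 mg/mL protein, 37 °C, pH 7.4, BSA as carrier. Varied substrate concentrations, sampled at least four times within the linear initial range. Arachidonic acid formed measured by RP-HPLC (UV 204 nm, calibration curve). Initial velocity vs substrate concentration fitted to Michaelis–Menten.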

SMILES | Vmax / Km (ml min-1 kg-1) | Vmax / Km (ml min-1 mg-1)
CCCCC/C=C\C/C=C\C/C=C\C/C=C\CCCC(=O)N[C@@H](C)CO | 0.049 | 
CCCCC/C=C\C/C=C\C/C=C\C/C=C\CCCC(=O)Nc1ccccc1O | 0.43 | 
CCCCC/C=C\C/C=C\C/C=C\C/C=C\CCCC(=O)N[C@H](C)CO | 0.011 | 
CCCCC/C=C\C/C=C\C/C=C\C/C=C\CCCC(N)=O |  | 1.24

Molecular target: T1, Fatty-acid amide hydrolase 1 (Rattus norvegicus) (UniProt P97612)
T1 sequence (whole entry): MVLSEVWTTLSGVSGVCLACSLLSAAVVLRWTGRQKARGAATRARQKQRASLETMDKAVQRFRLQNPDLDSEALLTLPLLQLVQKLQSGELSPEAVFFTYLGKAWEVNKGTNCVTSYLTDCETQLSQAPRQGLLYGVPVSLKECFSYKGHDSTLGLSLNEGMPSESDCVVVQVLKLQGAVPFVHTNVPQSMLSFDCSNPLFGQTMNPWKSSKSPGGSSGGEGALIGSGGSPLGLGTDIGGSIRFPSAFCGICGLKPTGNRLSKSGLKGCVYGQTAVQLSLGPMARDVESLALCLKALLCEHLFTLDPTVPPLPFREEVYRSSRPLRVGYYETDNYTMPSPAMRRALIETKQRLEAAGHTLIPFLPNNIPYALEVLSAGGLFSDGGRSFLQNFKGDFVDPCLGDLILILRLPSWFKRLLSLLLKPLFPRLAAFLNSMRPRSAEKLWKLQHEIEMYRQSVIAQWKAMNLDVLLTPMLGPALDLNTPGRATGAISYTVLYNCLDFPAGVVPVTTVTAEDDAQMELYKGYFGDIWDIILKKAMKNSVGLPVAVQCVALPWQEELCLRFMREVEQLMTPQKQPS
Assay: Tested for hydrolysis by rat brain microsomal anandamide amidohydrolase (AAH).
Outline: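 Substrate at 100 μM (final) with 150 μg rat brain microsomal protein in 50 mM Tris·HCl, 1 mM EDTA, 0.1% BSA, pH 7.4, 37 °C, 15 min with shaking. Stopped with acetonitrile. Products quantified by RP-HPLC: arachidonic acid at 204 nm, or ethanolamine-type amine by OPA precolumn derivatization at 230 nm. Substrate-free blank subtracted. Four experiments in duplicate.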

SMILES | Rate of hydrolysis (nM min-1 mg-1) | Relative rate of hydrolysis
CCCCC/C=C\C/C=C\CCCCCCCC(=O)NCCO | 0.98 | 
CCCCC/C=C\C/C=C\C/C=C\C/C=C\CCCC(=O)NC(C)(C)C | 0.022 | 1.8%
CCCCCCCCCCCCCCCCCC(=O)NCCO | 0.2 | 15%
CCCCC/C=C\C/C=C\C/C=C\C/C=C\CCCC(=O)N[C@@H](C)CO | 0.299 | 
CCCCC/C=C\C/C=C\C/C=C\C/C=C\CCCC(=O)Nc1ccc(CO)cc1 | 0 | 0%
CCCCC/C=C\C/C=C\C/C=C\C/C=C\CCCC(=O)NCCO | 1.3 | 
CCCCC/C=C\C/C=C\C/C=C\C/C=C\CCCC(=O)Nc1cccc(O)c1 | 1.98 | 152%
CCCCC/C=C\C/C=C\C/C=C\C/C=C\CCCC(=O)NC(C)(C)CO | 0.056 | 4.3%
CCCCC/C=C\C/C=C\C/C=C\C/C=C\CCCC(=O)N(CCO)CCO | 0 | 
CCCCC/C=C\C/C=C\C/C=C\C/C=C\CCCC(=O)Nc1ccccc1O | 2.51 | 193%
CCCCC/C=C\C/C=C\C/C=C\C/C=C\CCCC(=O)N[C@@H](C)CC | 0.082 | 6.3%
CCCCCCCC/C=C\CCCCCCCC(=O)NCCO | 0.79 | 61.1%
CCCCC/C=C\C/C=C\C/C=C\C/C=C\CCCC(=O)N[C@H](C)CO | 0.03 | 
CCCCC/C=C\C/C=C\C/C=C\C/C=C\CCCC(=O)NCCF | 1.65 | 127%
CCCCC/C=C\C/C=C\C/C=C\C/C=C\CCCC(=O)NC[C@@H](C)O | 1.58 | 121%
CCCCC/C=C\C/C=C\C/C=C\C/C=C\CCCC(=O)N(C)CCO | 0 | 0%
CCCCC/C=C\C/C=C\C/C=C\C/C=C\CCCC(=O)N[C@H](C)CC | 0 | 0%
CCCCC/C=C\C/C=C\C/C=C\C/C=C\CCCC(=O)OCC(O)CO (stereo not drawn) | 3.43 | 264%
CCCCC/C=C\C/C=C\C/C=C\C/C=C\CCCC(=O)Nc1ccc(O)cc1 | 0.208 | 16%
CCCCC/C=C\C/C=C\C/C=C\C/C=C\CCCC(=O)NCC(C)C | 0.025 | 2%
CCCCCCCC/C=C\CCCCCCCC(=O)N[C@@H](C)CO | 0.47 | 3.6%
CCCCC/C=C\C/C=C\CCCCCCCC(=O)N[C@@H](C)CO | 0.27 | 20.5%
CCCCC/C=C\C/C=C\C/C=C\C/C=C\CCCC(N)=O | 2.85 | 219%
CCCCC/C=C\C/C=C\C/C=C\C/C=C\CCCC(=O)NC1CCC(O)CC1 (stereo not drawn) | 0.299 | 2%
CCCCC/C=C\C/C=C\C/C=C\C/C=C\CCCC(=O)OC(CO)CO | 3.27 | 251%
CCCCC/C=C\C/C=C\C/C=C\C/C=C\CCCC(=O)NC[C@H](C)O | 0.273 | 21%
CCCCC/C=C\C/C=C\C/C=C\C/C=C\CCC(C)(C)C(=O)NCCO | 0.0094 | 0.7%
